Source: publication PMC3915044 (Integrative biology : quantitative biosciences from nano to …, 2013)
“Also recorded” adds a separate entry of the source.

Columns and labels:
[1] = system: CL1-0 cells; assay: Subcellular localization by epi-fluorescence/confocal microscopy; assay type: cell-based, human; details: for subcellular localization (nucleus versus mitochondria): CL1-0 human lung cancer cells, fluorescence microscopy
[2] = system: MRC-5 cells; assay: Flow cytometry of fluorescence intensity; assay type: cell-based, human; details: MRC-5, LeuLeuOMe treatment
Method in brief: (§1)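 CL1-0 and MRC-5 cells were loaded with 1 µM carbazole dication for 5 h and exposed to 0, 0.5 or 1 mM lysosomotropic agent. Mean fluorescence was taken at 564–606 nm with 488 nm excitation and expressed as a ratio across treatments; three independent experiments.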

[3] = system: MRC-5 cells; assay: Subcellular localization by epi-fluorescence/confocal microscopy; assay type: cell-based, human
[4] = system: CL1-0 cells; assay: Flow cytometry of fluorescence intensity; assay type: cell-based, human
Method in brief: as §1

[5] = system: MCF-7/ADR cells; assay: Flow cytometry of relative fluorescence changes; assay type: cell-based, human; details: for relative fluorescence change upon verapamil: 50 µM verapamil (P-glycoprotein inhibition); for relative fluorescence change upon LeuLeuOMe: 0.5 mM LeuLeuOMe
[6] = system: normal and cancer cells; assay: Low temperature; assay type: cell-based; details: incubation at 4°C, energy-dependent mechanisms inhibited
Method in brief: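 Cells were precooled at 4°C for 1 h to block energy-dependent uptake, then incubated with 1 µM test compound for 1 h. Cells were co-stained for 10 min with 1 ng ml−1 Hoechst 33342 (membrane-permeant) or Hoechst 33258 (impermeant) as controls. Imaging was by epi-fluorescence microscopy.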

[7] = system: MCF-7 cells; assay: Subcellular localization by fluorescence microscopy; assay type: cell-based, human; details: drug-sensitive MCF-7, 5 µM BMVC
[8] = system: MCF-7/ADR cells; assay: as above; assay type: cell-based, human
[9] = system: primary human normal foreskin fibroblast cell line (BJ); assay: Cytoplasmic microinjection; assay type: cell-based; details: BJ cells, 5 min after injection
Method in brief: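 BJ primary foreskin fibroblasts were grown on glass coverslips in EMEM with 10% FBS. At 37°C, the cytoplasm was co-microinjected with 170 µM test compound and 2.5 mg ml−1 Texas Red 70-kDa dextran, which cannot cross nuclear pores. After 5 min incubation, cells were moved to fresh CO2-independent medium and imaged live.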

[10] = Lipophilicity, n-octanol/water partition; assay type: physicochemical
Method in brief: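 Shake-flask method: n-octanol and water were premixed and left overnight. Test compound was added to the aqueous phase at 500 µM and mixed with an equal volume of n-octanol. Absorbance was measured in each phase, and log P was calculated as log[Ao/Aw].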

[11] = system: CL1-0 cells; assay: Lysosomal membrane permeabilization; assay type: cell-based, human
[12] = system: MRC-5 cells; assay: Lysosomal membrane permeabilization; assay type: cell-based, human
[13] = system: normal cells; assay: Effect of lysosomal pH-raising agents on nuclear fluorescence of BMVC; assay type: cell-based; details: agents raise internal pH of lysosomes
[14] = system: MCF-7/ADR cells; assay: Cytotoxicity of doxorubicin; assay type: cell-based; details: Homo sapiens, NCI/ADR-RES, read-out: cytotoxicity IC50

With `C[n+]1ccc(C=Cc2ccc3[nH]c4ccc(C=Cc5cc[n+](C)cc5)cc4c3c2)cc1.[I-].[I-]` [BMVC, 3,6-bis(1-methyl-4-vinylpyridinium) carbazole diiodide] the “lysosomal retention / co-localization with LysoTracker” value ([1]; CL1-0 cancer cells, confocal microscopy) was “partially colocalized with MitoTracker red, but not LysoTracker red”, the “subcellular localization (nucleus versus mitochondria)” value [1] was “strong fluorescent signal was observed in the nuclei; also recorded: localize to the nuclei to a greater extent than the mitochondria” and the “fluorescent signal in cancer cell nuclei upon DNase treatment” value ([1]; fixed CL1-0 cells, DNase) was “dramatically reduced”. For the same compound, the “fluorescent signal in cancer cell nuclei upon RNase treatment” value ([1]; fixed CL1-0 cells, RNase) was “moderately reduced”, the “BMVC fluorescence intensity change after LeuLeuOMe” value [2] was “increase in the fluorescence intensity” and the “BMVC fluorescence localization after LeuLeuOMe” value ([3]; MRC-5, 5 µM BMVC 24 h then LeuLeuOMe 0.5 mM 1 h) was “can be detected in the nucleus”. For the same compound, the “nuclear fluorescence in fixed and permeabilized cells” value ([3]; MRC-5 fixed and permeabilized (4% formaldehyde, 0.1% Triton X-100)) was “strong BMVC fluorescence similar to that in CL1-0 cells”, the “lysosomal retention / co-localization with LysoTracker” value ([3]; MRC-5 normal lung cells, confocal microscopy) was “colocalized with LysoTracker red but not MitoTracker red” and the nuclear fluorescence ([3]; MRC-5 normal lung cells, fluorescence microscopy) was “no fluorescence was observed in the nuclei”. For the same compound, the time-dependent fluorescent intensity ([4]; 1 µM BMVC, flow cytometry, CL1-0 compared with MRC-5) was “significantly higher in CL1-0 than in MRC-5 cells”, the “BMVC fluorescence change after LeuLeuOMe” value ([4]; CL1-0, LeuLeuOMe treatment) was “small increase in BMVC fluorescence” and the “relative fluorescence change upon verapamil” value [5] was “without affecting BMVC fluorescence”. For the same compound, the “relative fluorescence change upon LeuLeuOMe” value [5] was “more than tenfold”, the “fluorescence detected in cells at 4°C (uptake)” value (shortened to “fluorescence detected in cells”) [6] was “not detected” and the subcellular localization [7] was “released from the lysosomes and entered the nucleus”. The “nuclear fluorescence upon LeuLeuOMe treatment” value ([8]; MCF-7/ADR, LeuLeuOMe, confocal microscopy) was “increased nuclear BMVC fluorescence”, the “subcellular localization / lysosomal retention” value ([8]; drug-resistant MCF-7/ADR) was “localized to the lysosomes; also recorded: retained in the lysosomes” and the “localization after microinjection into the cytoplasm” value [9] was “rapidly accumulated in the nuclei”.
For `C[n+]1ccc(/C=C/c2ccc3c(c2)c2cc(/C=C/c4cc[n+](C)cc4)ccc2n3CCOCCOCCOCC[N+]2(C)CCCCC2)cc1.[I-].[I-].[I-]` [BMVC-8C3O], the “subcellular localization (nucleus versus mitochondria)” value [1] was “localized to both the nucleus and the mitochondria” and the “lipophilicity (log P), in words” value [10] was “lower lipophilicity”.
With `CN1CCN(c2ccc3[nH]c(-c4ccc5[nH]c(-c6ccc(O)cc6)nc5c4)nc3c2)CC1` [Hoechst 33258] the “fluorescence detected in cells” value [6] was “not detected”.
With `CCOc1ccc(-c2nc3ccc(-c4nc5ccc(N6CCN(C)CC6)cc5[nH]4)cc3[nH]2)cc1` [Hoechst 33342] the “fluorescence detected in cells” value [6] was “readily detected in the cells”.
With `COC(=O)[C@H](CC(C)C)NC(=O)[C@@H](N)CC(C)C` [LeuLeuOMe, L-leucyl-L-leucine methyl ester] the lysosomal membrane permeabilization [11] was “increases lysosomal membrane permeabilization” and the lysosomal membrane permeabilization [12] was “increases lysosomal membrane permeabilization”.
With `Cl.N` [NH4Cl, ammonium chloride] the “effect on nuclear fluorescence of BMVC” value [13] was “increased nuclear fluorescence of BMVC”.
In the case of `CCN(CC)CCCC(C)Nc1ccnc2cc(Cl)ccc12` (centres unmarked) [chloroquine], the “effect on nuclear fluorescence of BMVC” value [13] is reported as “increased nuclear fluorescence of BMVC”.
For `COc1cccc2c1C(=O)c1c(O)c3c(c(O)c1C2=O)C[C@@](O)(C(=O)CO)C[C@@H]3O[C@H]1C[C@H](N)[C@H](O)[C@H](C)O1` [doxorubicin, reference compound], the IC50 [14] was no less than 20 µM, the “relative fluorescence change upon verapamil” value [5] was “increased twofold” and the “relative fluorescence change upon LeuLeuOMe” value [5] was “no difference in doxorubicin fluorescence”.
